# Screening data as filed in PubChem.
# Apaf1 inhib: blocks human Apaf-1 apoptosome activity; O14727; 0.71% of 330,000 active; inhibition, % at 20 µM; reconstituted apoptosome caspase-3 activity, DEVD-Rh110 fluorescence; active = inhibition of at least 40% at 20 µM;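 also: plate controls were DMSO wells for no effect and DEVD-CHO caspase inhibitor wells for full effect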
# Target sequence (O14727 whole entry, looked up): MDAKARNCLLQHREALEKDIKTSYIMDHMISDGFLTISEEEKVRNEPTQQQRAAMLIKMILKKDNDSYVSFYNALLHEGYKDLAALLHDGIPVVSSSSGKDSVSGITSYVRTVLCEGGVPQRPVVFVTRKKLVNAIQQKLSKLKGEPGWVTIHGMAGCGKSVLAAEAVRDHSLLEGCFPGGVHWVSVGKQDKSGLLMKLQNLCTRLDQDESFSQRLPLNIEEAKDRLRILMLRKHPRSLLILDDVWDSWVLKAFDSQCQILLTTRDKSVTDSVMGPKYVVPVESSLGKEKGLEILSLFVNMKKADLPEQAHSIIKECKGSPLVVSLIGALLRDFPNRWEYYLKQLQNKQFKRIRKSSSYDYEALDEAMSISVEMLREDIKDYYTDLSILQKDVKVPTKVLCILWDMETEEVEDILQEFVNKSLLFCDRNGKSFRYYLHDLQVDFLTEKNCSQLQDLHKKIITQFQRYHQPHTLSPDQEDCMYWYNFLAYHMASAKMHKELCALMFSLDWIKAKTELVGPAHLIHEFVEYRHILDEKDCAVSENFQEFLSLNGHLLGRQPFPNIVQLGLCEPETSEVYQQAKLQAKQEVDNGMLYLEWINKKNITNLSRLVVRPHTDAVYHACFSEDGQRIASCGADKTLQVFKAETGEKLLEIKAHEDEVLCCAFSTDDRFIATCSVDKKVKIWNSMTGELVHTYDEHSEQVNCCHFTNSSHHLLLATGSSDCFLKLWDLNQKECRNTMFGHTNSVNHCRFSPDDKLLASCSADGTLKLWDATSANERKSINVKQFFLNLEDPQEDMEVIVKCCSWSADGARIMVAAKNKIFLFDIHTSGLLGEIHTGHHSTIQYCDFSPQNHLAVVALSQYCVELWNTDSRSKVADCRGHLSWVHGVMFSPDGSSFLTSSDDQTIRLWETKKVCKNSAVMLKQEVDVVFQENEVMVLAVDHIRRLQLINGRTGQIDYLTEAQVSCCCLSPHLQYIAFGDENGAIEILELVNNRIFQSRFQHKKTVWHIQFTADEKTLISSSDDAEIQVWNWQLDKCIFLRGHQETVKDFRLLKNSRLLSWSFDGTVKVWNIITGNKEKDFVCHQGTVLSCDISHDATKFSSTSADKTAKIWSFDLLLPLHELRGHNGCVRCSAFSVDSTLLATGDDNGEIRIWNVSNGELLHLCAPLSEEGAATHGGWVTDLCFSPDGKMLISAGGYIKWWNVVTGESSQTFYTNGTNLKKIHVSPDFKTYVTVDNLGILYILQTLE
#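 Material: biochemical Apaf-1 apoptosome reconstitution. Medium: Hepes buffer, pH 7.5. Also added: cytochrome c activation, bis-DEVD rhodamine 110 substrate. Timing: 30 min compound preincubation, 50 min activation, room temperature. Measured by: rhodamine 110 fluorescence at Ex 480/Em 540 nm.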
# PAD4 inh: PAD4 (human) enzyme inhibition. AID 485272. inhibition, % at 6.36 µM. Q9UM07. recombinant PAD4, RCA probe fluorescence polarization. 0.41% of 330,000 active;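 active = percent inhibition above a cutoff equal to the mean of all tested compounds plus 3 SD, cut at about 15% in these data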;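 also: 0% = PAD4 with RCA probe and DMSO and 100% = probe without PAD4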
# GSTO1 counter: counter-screen for RBBP9 inhibitors: inhibitors of human GSTO1. P78417. recombinant GSTO1, activity-based probe fluorescence polarization. inhibition, % at 5.96 µM. 1.1% of 300,000 active. AID 1974;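 active = inhibition above the campaign mean inhibition plus 3 SD, cut at about 35% in these data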;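 also: 0% = GSTO1-1 with DMSO and 100% = wells lacking GSTO1-1 enzyme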
# TDP2 absorb: TDP2 (human) inhibition, absorbance primary screen; O95551; 0.34% of 370,000 active; recombinant TDP2, T5PNP hydrolysis, p-nitrophenol absorbance 415 nm; inhibition, % at 12.8 µM; AID 720702;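 active = inhibition above the mean of all tested compounds plus 3 SD, set per campaign, cut at about 25% in these data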;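 also: 0% = DMSO with enzyme and 100% = buffer with substrate but no TDP2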
#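 System – recombinant human TDP2 · Quantity – TDP2 enzyme at 120 nM final · Doses – single concentration, 12.8 µM nominal, with 1% DMSO · Incubation – 2 h at 37 °C · Measured by – epi absorbance of p-nitrophenol freed from T5PNP by hydrolysis · Read-out – % inhibition relative to enzyme-containing and enzyme-free wells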
# PRMT1 FP inh: blocks human protein arginine methyltransferase 1; inhibition, % at 2.79 µM; 1.3% of 370,000 active; recombinant PRMT1, activity-based probe fluorescence polarization;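 active = inhibition above about 21% made by adding two undisclosed values, limit read from the data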
# * marks the source's active call; other numbers are inactive results; . = no result given. In the library only some 2.6% were active in any assay of this set; here they are far more common.
SMILES,Apaf1 inhib,PAD4 inh,GSTO1 counter,TDP2 absorb,PRMT1 FP inh
Cc1cc(C(C)(C)C)c(O)c(C(C)(C)C)c1,-12.0,-0.1,0.4,-5.0,4.3
COc1cccc(NC(=O)Cc2ccccc2)c1,6.5,-4.8,-0.6,9.0,-1.0
CCOC(=O)c1c(NC(=O)c2ccc(C)cc2)sc2c1CC(C)(C)NC2(C)C,54.3*,-3.3,5.7,.,.
CSCC(C)N1CCC(n2nccc2NC(=O)CCc2ccccc2)CC1 (stereo unspecified),-1.6,.,.,2.4,4.7
O=C1Nc2ccc(Br)cc2C12NNc1ccccc1O2 (stereo unspecified),10.4,-5.5,10.7,-9.7,6.8
O=c1[nH]c2ccc(S(=O)(=O)N3CCN(Cc4ccccc4)CC3)cc2[nH]c1=O,-20.4,-3.4,34.9*,.,.
O=C(c1nc2ccc(Cl)cn2c1CN1CCCC1)N1CCc2ccccc2C1,10.2,0.6,2.2,-1.5,24.4*
O=C(NNC(=O)c1ccc(Cl)c(Cl)c1)c1ccncc1,2.4,2.7,0.8,8.7,0.6
O=C1NC(=O)N2CCSC2(Cc2ccccc2)N1 (stereo unspecified),.,.,.,0.6,21.2*
COC(=O)CCC(=O)Nc1sc(Cc2ccccc2)c(C)c1C(N)=O,3.2,0.7,-5.7,0.3,24.3*
COc1ccccc1N(Cc1cc(=O)[nH]c2ccccc12)C(=O)c1cccc([N+](=O)[O-])c1,17.1,-4.1,35.5*,-7.7,0.9
COCCNC(=O)c1c[nH]c2cc(OC)c(OC)cc2c1=O,-3.9,-8.4,4.3,-0.9,24.6*
O=C(NC1CCS(=O)(=O)C1)Oc1ccccc1 (stereo unspecified),51.1*,-0.7,-3.2,6.3,-3.6
COc1cc(NC(=O)CN2C(=O)NC3(CCOc4ccccc43)C2=O)cc(OC)c1 (stereo unspecified),58.5*,-1.1,.,-9.3,-8.3
COc1ccc(NC(=O)c2cc(C)nc3ccccc23)c(OC)c1,-3.8,-1.4,0.3,4.4,2.6
COc1ccc(C(=O)N2CCN(c3cccc(Cl)c3)CC2)cc1S(=O)(=O)NC1CC1,-0.3,3.2,.,-2.9,23.8*
c1ccc(-c2sc3ccccc3c2-c2ccc(OCCN3CCCC3)cc2)cc1,78.0*,-0.5,.,-7.7,-2.3
C=CC[C@]1(O)C(=O)N(c2ccccc2)c2ccccc21,.,.,.,4.0,4.3
C=CC(=O)Nc1ccc(Nc2nc(NC3CCC(N(C)C)CC3)nc3c2ncn3C(C)C)cc1 (stereo unspecified),45.9*,3.5,.,.,.
Cc1ccc(C)c2[nH]c(=O)c(C(c3nnnn3CCc3ccccc3)N3CCOCC3)cc12 (stereo unspecified),18.4,-1.5,-0.8,11.1,-2.1
Cc1ccc(S(=O)(=O)c2ccccc2)cc1S,10.6,35.9*,-24.7,.,.
CCOc1ccc(OCCC(=O)OCC(=O)NC2CCCCC2)cc1,7.6,-2.1,-1.9,6.7,-0.6
O=C(c1cccc(F)c1F)N(Cc1ccccn1)CC1CCCO1 (stereo unspecified),.,.,.,-5.6,-0.9
Cc1cnc(NC(=O)CSc2nnc(COc3ccccc3)o2)s1,-5.3,5.1,23.3,-10.4,24.2*
O=C1NC(=O)C2(CCOc3ccc(F)cc32)N1 (stereo unspecified),.,.,.,9.8,4.0
SMILES,Apaf1 inhib,PAD4 inh,GSTO1 counter,TDP2 absorb,PRMT1 FP inh
Cc1ccc(N2CCN(/N=C\c3cccnc3)CC2)cc1,.,.,.,4.9,1.6
Cc1ccc(S(=O)(=O)N/N=C/c2ccc(O)c(O)c2)cc1[N+](=O)[O-],-3.8,-3.3,49.9*,-12.9,0.0
CCOC(=O)N1CCN(C(=O)/C=C/c2ccc(OC)cc2)CC1,-1.7,-6.6,-0.7,12.9,2.0
O=C(c1ccc(Br)cc1)N1CCN(Cc2ccccc2)CC1,1.6,1.9,3.3,4.2,3.7
C/C(=C(/CCO)SSCC1CCCO1)N(C=O)Cc1cnc(C)nc1N (stereo unspecified),10.3,-1.3,2.1,-19.1,23.6*
Cc1ccc(SCC(=O)OCC(=O)NCC2CCCCC2)cc1C,12.0,-2.7,13.7,-27.9,-2.8
BrC(=C\c1ccccc1)/C=N/Nc1nc2ccccc2[nH]1,10.1,-6.9,36.8*,-16.6,1.5
COC(=O)[C@]12C[C@H](CC(=O)N3CCCCC3)C(=O)N(Cc3cccc4ccccc34)C1=C[C@H](COCc1ccccc1)O[C@@H]2C,.,.,.,0.7,2.4
COc1ccc(NC(=O)N2CCCC2C(=O)NC23CC4CC(CC(C4)C2)C3)cc1 (stereo unspecified),6.4,-6.0,8.3,-7.1,8.0
COCC(C)N=C1NN=C(c2ccc(NC(C)=O)cc2)CS1 (stereo unspecified),-14.4,-0.8,5.8,10.2,11.3
O=C(NNc1nc2cc3c(cc2s1)OCO3)c1ccccc1,4.0,3.5,-2.6,1.6,19.9
CC(/C=N/NC(=O)Cc1cc(=O)[nH][nH]1)=C\c1ccccc1,60.0*,-7.2,30.8,3.8,0.0
Cc1onc(C(=O)N2CCN(C(c3ccc(Cl)cc3)c3ccc(Cl)cc3)CC2)c1[N+](=O)[O-],.,.,.,7.0,0.6
CCOC(=O)C1=C(C)c2ccccc2N(C(=O)OC)C1(C)C(=O)OCC (stereo unspecified),3.2,3.0,.,9.6,23.6*
CCCN1C(=O)c2[nH]nc(-c3ccccc3)c2C1c1ccc(F)cc1 (stereo unspecified),.,.,.,0.6,22.3*
O=c1[nH]cc(N=Cc2cc(Cl)cc(Cl)c2O)c(=O)[nH]1,13.1,-9.4,42.2*,9.3,0.7
CCOC(=O)CC(c1ccc(N)cc1)n1c(C)ccc1C (stereo unspecified),0.8,-1.9,8.6,1.3,1.3
Nc1c(O)cccc1C(=O)O,53.4*,13.2,75.9*,19.7,13.0
O=C(O)CCc1ccc(-c2ccccc2)n1CC(=O)O,-5.7,-6.0,5.0,-1.9,23.2*
CC(C)c1ccc(NS(=O)(=O)c2ccc3[nH]cc(C(=O)N4CCC(C(N)=O)CC4)c(=O)c3c2)cc1,8.1,-4.9,55.2*,13.6,2.5
Cc1ccc(OC(=O)NC2CCS(=O)(=O)C2)cc1C (stereo unspecified),-13.2,-1.4,-2.2,1.5,-5.2
Nc1c2c(nc3ccc(Br)cc13)N(c1ccccc1)CC2,14.0,-14.1,-6.7,-2.3,23.4*
O=C(CCCN1C(=O)/C(=C/c2ccccc2Cl)SC1=S)NCCCN1CCOCC1,13.0,-57.7,3.9,-11.5,24.2*
CCN1CCN(Cc2ccc(NC(=O)c3cc(NC(=O)c4nccnc4N)cc(OC)c3)cc2C(F)(F)F)CC1,16.8,-1.5,1.5,2.2,-1.9
